Measurements pooled from the literature.
Protocols differ between the studies behind these lines.
Target: Muscarinic acetylcholine receptor M1 (CHRM1, Homo sapiens, UniProt P11229)
Concentration: 10 µM
Sequence (P11229 1-460, as in one of the studies): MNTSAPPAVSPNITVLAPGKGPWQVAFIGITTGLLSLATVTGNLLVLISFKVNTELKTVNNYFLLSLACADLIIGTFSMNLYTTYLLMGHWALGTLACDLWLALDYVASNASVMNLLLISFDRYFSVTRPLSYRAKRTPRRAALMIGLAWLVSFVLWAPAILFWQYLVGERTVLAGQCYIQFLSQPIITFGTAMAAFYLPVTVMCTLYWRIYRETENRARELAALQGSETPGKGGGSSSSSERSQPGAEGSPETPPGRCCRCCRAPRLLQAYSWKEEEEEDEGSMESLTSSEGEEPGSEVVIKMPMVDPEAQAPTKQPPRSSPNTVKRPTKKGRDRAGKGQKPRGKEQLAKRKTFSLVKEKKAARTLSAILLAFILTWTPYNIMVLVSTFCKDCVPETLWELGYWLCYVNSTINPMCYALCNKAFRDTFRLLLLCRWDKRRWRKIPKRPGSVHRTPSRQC

SMILES	read-out	technique	inhibition
CCN(CC)CCCC[C@H](NC(=O)[C@H](CC(C)C)NC(=O)[C@H](C)NC(=O)[C@H](Cc1ccccc1)NC(=O)c1ccc(C(C)(C)C)cc1)C(=O)N[C@@H](CO)C(=O)OC	ligand displacement	radioligand	1%
COc1ccc2cc(OCC3(C(=O)O)CN(C(=O)c4ccc(F)cc4)C3)ccc2c1	ligand displacement	–	-0.03%
C[C@H](C(=O)N[C@H]1COc2ccccc2[C@@H]1S(C)(=O)=O)c1ccc(F)cc1	cell-free assay	–	-7%
CC(C)N1CCC[C@H]1CNC(=O)c1cn(C2CCCC2)c(=O)c2c1c1ccccc1n2C	ligand displacement	radioligand	-1%
CS(=O)(=O)c1cc(C2(NC(=O)c3cncc4c3cnn4-c3ccc(F)cc3)CC2)ccn1	cell-free assay	–	-14.8%
c1ccc(C(NCCNC(c2ccccc2)c2ccccc2)c2ccccc2)cc1	cell-free assay	–	21%
COCc1c(-c2cc3cc(C)cc(OC)c3s2)c2c(N)ncnn2c1CN1CCNC(=O)C1	ligand displacement	radioligand	6%
Clc1ccc2c(C3CCN(CCc4c[nH]c5ccccc45)CC3)c[nH]c2c1	ligand displacement	radioligand	31%
CN1CC[C@]2(C)c3cc(OC(=O)Nc4ccccc4)ccc3N(C)[C@H]12	ligand displacement	radioligand	0%
